Each block holds one molecule with its values, some of them ahead of it. Activity calls are given as the source filed them. The calls are words filed in the database; no cut-off is given here.
What was measured:
[1] = Binding affinity to leaf opening factor beta-glucosidase relative to potassium lespedezate; set-up: unit not given here
In short: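 Purified LOFG was added to 25 mM acetate pH 4.5 containing 1 mM of each substrate analog, preincubated at 37 °C. The mixture was incubated 2 h at 37 °C, then stopped with 0.1 M Tris-HCl pH 9.0, bringing the pH to 8.0. The released aglycon was quantified by RP-HPLC, and activity was expressed relative to potassium lespedezate.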

[2] = Activity of leaf opening factor beta-glucosidase at pH 4.5
In short: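 Purified leaf-opening factor β-glucosidase (LOFG) from L. cuneata leaves, assayed in 25 mM acetate pH 4.5 with potassium lespedezate at four substrate levels. The semicarbazone of the released α-keto acid was trapped with 1 mM semicarbazide and quantified by RP-HPLC after 2 h at 37 °C. Km was taken from a Lineweaver–Burk plot.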

[3] = Inhibition of Aspergillus niger beta-glucosidase in acetate buffer at pH 4.5
In short: (§1)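 Aspergillus niger β-glucosidase was preincubated with inhibitor for 15 min at 37 °C before the p-nitrophenyl glucoside was added. Buffers were 25 mM acetate at pH 4.5–5.5 and 25 mM Bis-Tris at pH 6.0. The reaction was stopped with 0.5 M Na2CO3, and released p-nitrophenol was read at 405 nm. Ki was derived from Lineweaver–Burk plots.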

[4] = Inhibition of Aspergillus niger beta-glucosidase in acetate buffer at pH 5.5; in short: as §1
[5] = target: T1, Beta-galactosidase (Aspergillus oryzae) (UniProt Q2U7N3); assay: Inhibition of Aspergillus oryzae beta-galactosidase in acetate buffer at pH 5.0 at 1 mM
T1 sequence (whole entry): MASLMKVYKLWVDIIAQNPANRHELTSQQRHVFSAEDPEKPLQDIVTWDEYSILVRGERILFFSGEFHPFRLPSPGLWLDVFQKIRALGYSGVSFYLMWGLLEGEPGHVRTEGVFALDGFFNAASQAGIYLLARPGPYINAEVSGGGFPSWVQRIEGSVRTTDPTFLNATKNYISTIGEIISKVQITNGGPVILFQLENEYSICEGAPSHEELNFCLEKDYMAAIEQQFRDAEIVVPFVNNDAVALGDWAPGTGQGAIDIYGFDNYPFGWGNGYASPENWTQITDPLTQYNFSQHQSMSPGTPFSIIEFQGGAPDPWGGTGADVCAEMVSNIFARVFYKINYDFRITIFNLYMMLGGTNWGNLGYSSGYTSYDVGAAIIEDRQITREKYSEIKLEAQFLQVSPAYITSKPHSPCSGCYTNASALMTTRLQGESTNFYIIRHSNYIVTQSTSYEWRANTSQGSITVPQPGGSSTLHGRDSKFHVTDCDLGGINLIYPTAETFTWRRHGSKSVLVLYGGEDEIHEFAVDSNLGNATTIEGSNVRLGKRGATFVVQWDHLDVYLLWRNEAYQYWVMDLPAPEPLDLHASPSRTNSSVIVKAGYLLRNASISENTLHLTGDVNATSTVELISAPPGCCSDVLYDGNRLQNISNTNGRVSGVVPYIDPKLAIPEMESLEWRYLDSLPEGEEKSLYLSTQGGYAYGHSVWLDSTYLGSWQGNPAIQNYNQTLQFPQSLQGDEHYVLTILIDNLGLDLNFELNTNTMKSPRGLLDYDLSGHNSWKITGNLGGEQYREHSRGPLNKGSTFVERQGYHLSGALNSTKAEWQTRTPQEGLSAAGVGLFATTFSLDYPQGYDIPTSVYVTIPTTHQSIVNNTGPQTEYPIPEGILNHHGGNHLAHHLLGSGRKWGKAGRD
In short: (§2)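 Commercial glycosidases were preincubated with varied inhibitor amounts for 15 min at 37 °C in 50 mM acetate buffer: pH 5.0 for the β-glucosidases and β-galactosidase, pH 6.8 for α-glucosidase. The matching p-nitrophenyl glycoside was then added, and the reaction was stopped with 0.5 M Na2CO3. p-Nitrophenol was read at 405 nm. Ki came from Lineweaver–Burk plots, and percent inhibition was also scored at 1 mM inhibitor.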

[6] = Inhibition of Aspergillus niger beta-glucosidase in acetate buffer at pH 6.0
[7] = Inhibition of Aspergillus niger beta-glucosidase in acetate buffer at pH 5.0; in short: as §2
[8] = test system: Prunus dulcis; assay: Inhibition of Almond beta-glucosidase in acetate buffer at pH 5.0 at 1 mM; in short: as §2
[9] = test system: Geobacillus stearothermophilus; assay: Inhibition of Bacillus stearothermophilus alpha-glucosidase in acetate buffer at pH 6.8 at 1 mM; in short: as §2

Structure (SMILES): OC/C(=C\c1ccc(O)cc1)N[C@@H]1O[C@H](CO)[C@@H](O)[C@H](O)[C@H]1O
- Activity [1]: 113

Structure (SMILES): O=C(O)/C(=C\c1ccc(O)cc1)O[C@@H]1O[C@H](CO)[C@H](O)[C@H](O)[C@H]1O
- Activity [1]: 0

Structure (SMILES): O=C(O)/C(=C/c1ccc(O)cc1)O[C@@H]1O[C@H](CO)[C@@H](O)[C@H](O)[C@H]1O
- Activity [1]: 0

Structure (SMILES): OCC(=Nc1ccc(O)cc1)N[C@@H]1O[C@H](CO)[C@@H](O)[C@H](O)[C@H]1O
- Ki [3]: 3500 nM
- Ki [4]: 1330 nM
- Activity [5]: inactive
- Ki [6]: 4120 nM
- Ki [7]: 1300 nM
- inhibition [8]: < 90%
- Activity [9]: inactive

The next lines start with the values.

- Activity [1]: 26
Structure (SMILES): O=C(O)C(Cc1ccc(O)cc1)O[C@@H]1O[C@H](CO)[C@@H](O)[C@H](O)[C@H]1O (stereo partly drawn)

- Km [2]: 548 µM
Structure (SMILES): O=C(O)/C(=C\c1ccc(O)cc1)O[C@@H]1O[C@H](CO)[C@@H](O)[C@H](O)[C@H]1O

- Activity [1]: 0
Structure (SMILES): O=C(O)/C(=C/c1ccc(O)cc1)O[C@@H]1O[C@H](CO)[C@H](O)[C@H](O)[C@H]1O

Source: ChEMBL document CHEMBL1142422, “Affinity purification and characterization of a key enzyme responsible for circadian rhythmic control of nyctinasty in Lespedeza cuneata L” (Bioorg Med Chem, 2008)
